Measurements collected from several papers.
Each line is one published result; the experiments were not run side by side.
Target: Serine/threonine-protein kinase tousled-like 1 (TLK1, Homo sapiens, UniProt Q9UKI8)
One construct used (Q9UKI8 1-766): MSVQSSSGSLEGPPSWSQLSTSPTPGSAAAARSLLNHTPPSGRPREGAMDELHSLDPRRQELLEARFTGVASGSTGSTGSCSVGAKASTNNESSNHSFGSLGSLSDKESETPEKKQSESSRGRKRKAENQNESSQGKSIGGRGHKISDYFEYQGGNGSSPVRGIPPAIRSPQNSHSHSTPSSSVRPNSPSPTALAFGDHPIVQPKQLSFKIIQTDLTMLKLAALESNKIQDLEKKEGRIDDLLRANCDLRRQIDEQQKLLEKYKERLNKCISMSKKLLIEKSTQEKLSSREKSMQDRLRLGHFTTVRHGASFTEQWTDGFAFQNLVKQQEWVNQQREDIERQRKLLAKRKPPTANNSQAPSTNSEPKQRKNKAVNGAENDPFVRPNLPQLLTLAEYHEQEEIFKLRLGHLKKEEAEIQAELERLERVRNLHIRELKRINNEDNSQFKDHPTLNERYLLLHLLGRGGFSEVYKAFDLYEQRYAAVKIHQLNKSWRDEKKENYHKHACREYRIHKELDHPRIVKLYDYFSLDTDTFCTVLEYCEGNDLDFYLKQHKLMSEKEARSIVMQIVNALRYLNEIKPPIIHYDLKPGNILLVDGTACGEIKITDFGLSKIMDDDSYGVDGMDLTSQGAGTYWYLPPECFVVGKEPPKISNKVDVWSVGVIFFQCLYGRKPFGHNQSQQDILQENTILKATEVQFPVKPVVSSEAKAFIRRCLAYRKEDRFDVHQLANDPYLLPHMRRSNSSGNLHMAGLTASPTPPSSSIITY

SMILES | effect on | mode | method | concentration | endpoint | result
CC(C)(C)c1nc(-c2cccc(NS(=O)(=O)c3c(F)cccc3F)c2F)c(-c2ccnc(N)n2)s1 | enzyme activity | inhibitor | radiometric | 1 µM | remaining activity | 108%
COc1cc(Cl)c(C(=O)N[C@@H](CN[C@H]2CC[C@@H](N)CC2)Cc2ccc(C#N)cc2)cc1-c1ccc(CN[C@H](C)c2ccc(C)cc2)o1 | enzyme activity | inhibitor | – | 1 µM | remaining activity | 94%
Cc1ccc(C(=O)NCc2ccsc2)cc1C#Cc1cn(C(C)C)c2ncnc(N)c12 | enzyme activity | inhibitor | – | 1 µM | activity vs control | 80%
Cc1ccc(C(=O)Nc2ccc(CN3CCN(C)CC3)c(C(F)(F)F)c2)cc1C#Cc1cnc2cccnn12 | enzyme activity | inhibitor | – | 23.5 nM | remaining activity | 100%
Cc1ccc(NC(=O)c2ccc(C)c(C(F)(F)F)c2)cc1C#Cc1nn(C2CCC(O)CC2)c2ncnc(N)c12 (stereo not shown) | cell-free assay | – | – | 10 µM | remaining signal | 95%
O=C(Nc1cnn(-c2csc(C(=O)NC3COC3)c2)c1)Nc1c(F)cccc1Cl | enzyme activity | inhibitor | – | 5 µM | remaining activity | 53.4%
COc1cc(/C=C/C(=O)CC(=O)/C=C/c2ccc(O)c(OC)c2)ccc1O | enzyme activity | inhibitor | – | 1 µM | activity vs control | 128%
COc1cc(Nc2cnc(C#N)c(O[C@H](C)CN(C)C)n2)ncc1-c1cnn(C)c1 | enzyme activity | inhibitor | radiometric | 10 µM | remaining activity | 93%
Nc1ncnc2occ(-c3ccc(NC(=O)Nc4cc(C(F)(F)F)ccc4F)cc3)c12 | cell-free assay | inhibitor | – | 20 µM | remaining signal | 39%
CN1CC(Oc2cnc(C#N)cc2-c2ccn3nc(NC(=O)C4CC4)cc3c2)C1 | enzyme activity | inhibitor | – | 1 µM | inhibition | -13%
Cc1cnc(NC2CCOCC2)nc1-n1cnc(C(=O)NC(CN)c2cc(F)cc(Cl)c2)c1 (stereo not shown) | enzyme activity | inhibitor | radiometric | 1 µM | remaining activity | 99%
C[C@@H](c1cccc(C#N)c1)n1cc(Cl)cc(C(N)=O)c1=N | cell-free assay | – | competition with immobilised ligand | 1 µM | remaining binding | 100%
CC(C)(O)[C@H]1CC[C@H](Nc2ccc3ncc(-c4cccc(C(F)(F)F)c4)n3n2)CC1 | enzyme activity | inhibitor | – | 1 µM | remaining activity | 94.2%
C[C@H](c1ccnc(Nc2nc3ccc(-c4cc(N(C)C)ncn4)cc3[nH]2)c1)N1CCN(C(=O)CC(F)(F)F)CC1 | cell-free assay | – | competition with immobilised ligand | 0.1 µM | remaining binding | 76%
CC(C)(C)c1nc2c(s1)c1nc(N)ncc1c1ccc(NS(=O)(=O)c3c(F)cccc3F)c(F)c12 | enzyme activity | inhibitor | radiometric | 1 µM | remaining activity | 92%
COc1ccc2c(O[C@@H]3C[C@H]4C(=O)N[C@]5(C(=O)O)CC5/C=C\CCCCC[C@H](NC(=O)OC5CCCC5)C(=O)N4C3)cc(-c3csc(NC(=O)C(C)C)n3)nc2c1C (stereo partly shown) | cell-free assay | – | competition with immobilised ligand | 1 µM | remaining binding | 100%
Cc1sc(C(=O)NC2COC2)cc1-n1cc(NC(=O)Nc2c(F)cccc2Cl)cn1 | enzyme activity | inhibitor | – | 10 µM | remaining activity | 105%
O=C(N1CCS(=O)(=O)CC1)N1C[C@H](c2ccc(OC(F)(F)F)cc2)C[C@H](c2nc(C3CC3)no2)C1 | cell-free assay | – | competition with immobilised ligand | 1 µM | remaining binding | 94%
Cc1cc(NC(=O)c2cccc3cc(-c4cccc5[nH]nc(N)c45)ccc23)ccc1F | enzyme activity | inhibitor | – | 0.1 µM | activity vs control | 88%
